Source: ChEMBL document CHEMBL3124871, “Synthesis and pharmacological characterization of 1-benzyl-4-aminoindole-based thyroid hormone receptor β agonists” (Bioorg Med Chem, 2014)

Tests used:
[1] = molecular target: T1, Thyroid hormone receptor beta (Homo sapiens, UniProt P10828); assay: Displacement of [125I]-Triiodothyronine from human recombinant TRbeta1 ligand binding domain after 2 to 3 hrs by beta counting
T1 sequence (P10828 whole entry): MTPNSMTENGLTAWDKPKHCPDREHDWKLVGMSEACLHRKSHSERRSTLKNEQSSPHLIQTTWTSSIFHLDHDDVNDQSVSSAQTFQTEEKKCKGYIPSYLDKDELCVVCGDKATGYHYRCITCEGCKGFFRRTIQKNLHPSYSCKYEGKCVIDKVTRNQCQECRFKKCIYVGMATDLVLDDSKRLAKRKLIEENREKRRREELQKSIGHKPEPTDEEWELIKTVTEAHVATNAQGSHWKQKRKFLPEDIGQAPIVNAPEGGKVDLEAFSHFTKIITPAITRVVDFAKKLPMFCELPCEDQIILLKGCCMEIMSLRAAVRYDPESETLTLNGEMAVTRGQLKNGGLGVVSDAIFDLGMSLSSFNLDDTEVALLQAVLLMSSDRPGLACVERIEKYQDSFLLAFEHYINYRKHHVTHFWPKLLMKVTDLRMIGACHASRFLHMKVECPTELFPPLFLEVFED

[2] = molecular target: T2, Thyroid hormone receptor alpha (Homo sapiens, UniProt P10827); assay: Displacement of [125I]-Triiodothyronine from human recombinant TRalpha1 ligand binding domain after 2 to 3 hrs by beta counting
T2 sequence (P10827 whole entry): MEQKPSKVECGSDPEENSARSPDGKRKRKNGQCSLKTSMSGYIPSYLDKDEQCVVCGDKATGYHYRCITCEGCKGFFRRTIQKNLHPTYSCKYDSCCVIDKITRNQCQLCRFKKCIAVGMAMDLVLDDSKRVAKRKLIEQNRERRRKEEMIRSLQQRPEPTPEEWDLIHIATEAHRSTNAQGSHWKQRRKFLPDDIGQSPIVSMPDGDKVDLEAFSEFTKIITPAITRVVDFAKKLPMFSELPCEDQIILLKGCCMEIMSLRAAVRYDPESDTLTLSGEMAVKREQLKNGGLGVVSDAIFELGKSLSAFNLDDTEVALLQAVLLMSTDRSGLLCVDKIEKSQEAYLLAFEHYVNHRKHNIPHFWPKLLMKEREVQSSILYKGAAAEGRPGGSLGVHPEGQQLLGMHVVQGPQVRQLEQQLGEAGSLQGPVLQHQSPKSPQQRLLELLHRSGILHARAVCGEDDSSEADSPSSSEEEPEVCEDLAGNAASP

CV-1 = assay: Selectivity ratio of EC50 for human recombinant transfected in CV-1 cells to EC50 for human recombinant TRbeta1 transfected in CV-1 cells; assay type: cell-based
Summary of the method: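 CV-1 monkey kidney cells grown in DMEM with 10% FBS for 24 h at 37 °C and 5% CO2. Transfected (FuGENE) with hTRα1 or hTRβ1 plus a SEAP reporter for 24 h, then exposed to T3 or test compound for 8-10 h. SEAP was read as A405 of p-nitrophenol (pH 9.8, 30 min, RT). EC50 was set against T3 max = 100%; mean of four experiments; α/β ratio of EC50s.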

[3] = molecular target: T1, Thyroid hormone receptor beta; assay: Agonist activity at human recombinant TRbeta1 transfected in CV-1 cells after 8 to 10 hrs by alkaline phosphatase reporter gene assay; assay type: cell-based
[4] = molecular target: T2, Thyroid hormone receptor alpha; assay: Agonist activity at human recombinant TRalpha1 transfected in CV-1 cells after 8 to 10 hrs by alkaline phosphatase reporter gene assay; assay type: cell-based
HepG2 = assay: Selectivity ratio of EC50 for human recombinant transfected in human HepG2 cells to EC50 for human recombinant TRbeta1 transfected in human HepG2; assay type: cell-based
[5] = molecular target: T1, Thyroid hormone receptor beta; assay: Agonist activity at human recombinant TRbeta1 transfected in human HepG2 cells after 8 to 10 hrs by alkaline phosphatase reporter gene assay; assay type: cell-based
Homo sapiens = organism: Homo sapiens; assay: Reduction in LDL-cholesterol in healthy human at 100 ug qd for 1 week; assay type: functional; parameters: scale not given: the % may be the effect or the level left
Rattus norvegicus [6] = assay: Toxicity in cholesterol-fed Sprague-Dawley rat assessed as total T4 level at 150 mg/kg/day, po qd for 1 week measured 3 to 6 hrs post last dose (reference value: 3.8 +/- 0.9 ug/dl); assay type: organism-based; parameters: route oral; settings: in vivo
Rattus norvegicus [7] = assay: Toxicity in cholesterol-fed Sprague-Dawley rat assessed as heart weight at 30 mg/kg/day, po qd for 1 week measured 3 to 6 hrs post last dose (reference value: 1.14 +/- 0.12 g); assay type: organism-based; parameters: route oral; settings: in vivo
Rattus norvegicus [8] = assay: Toxicity in cholesterol-fed Sprague-Dawley rat assessed as heart rate at 150 mg/kg/day, po qd for 1 week measured 3 to 6 hrs post last dose (reference value: 383.0 +/- 26.7 bpm); assay type: organism-based; parameters: route oral; settings: in vivo
Rattus norvegicus [9] = assay: Reduction in plasma free cholesterol in cholesterol-fed Sprague-Dawley rat at 30 mg/kg/day, po qd for 1 week measured 3 to 6 hrs post last dose (reference value: 36 +/- 9 mg/dl); assay type: functional
Rattus norvegicus [10] = assay: Reduction in plasma triglyceride level in cholesterol-fed Sprague-Dawley rat at 30 mg/kg/day, po qd for 1 week measured 3 to 6 hrs post last dose (reference value: 62 +/- 25 mg/dl); assay type: functional
Rattus norvegicus [11] = assay: Reduction in plasma total cholesterol in cholesterol-fed Sprague-Dawley rat at 30 mg/kg/day, po qd for 1 week measured 3 to 6 hrs post last dose (reference value: 190 +/- 49 mg/dl); assay type: functional
Rattus norvegicus [12] = assay: Toxicity in cholesterol-fed Sprague-Dawley rat assessed as heart rate at 30 mg/kg/day, po qd for 1 week measured 3 to 6 hrs post last dose (reference value: 383.0 +/- 26.7 bpm); assay type: organism-based; parameters: route oral; settings: in vivo
Rattus norvegicus [13] = assay: Toxicity in cholesterol-fed Sprague-Dawley rat assessed as TSH level at 150 mg/kg/day, po qd for 1 week measured 3 to 6 hrs post last dose (reference value: 3.0 +/- 1.0 uIU/ml); assay type: organism-based; parameters: route oral; settings: in vivo
Rattus norvegicus [14] = assay: Toxicity in cholesterol-fed Sprague-Dawley rat assessed as total T4 level at 30 mg/kg/day, po qd for 1 week measured 3 to 6 hrs post last dose (reference value: 3.8 +/- 0.9 ug/dl); assay type: organism-based; parameters: route oral; settings: in vivo
Rattus norvegicus [15] = assay: Toxicity in cholesterol-fed Sprague-Dawley rat assessed as TSH level at 30 mg/kg/day, po qd for 1 week measured 3 to 6 hrs post last dose (reference value: 3.0 +/- 1.0 uIU/ml); assay type: organism-based; parameters: route oral; settings: in vivo
Rattus norvegicus [16] = assay: Toxicity in cholesterol-fed Sprague-Dawley rat assessed as heart weight at 150 mg/kg/day, po qd for 1 week measured 3 to 6 hrs post last dose (reference value: 1.14 +/- 0.12 g); assay type: organism-based; parameters: route oral; settings: in vivo
Rattus norvegicus [17] = assay: Reduction in plasma HDL-cholesterol in cholesterol-fed Sprague-Dawley rat at 30 mg/kg/day, po qd for 1 week measured 3 to 6 hrs post last dose (reference value: 22 +/- 6 mg/dl); assay type: functional
Rattus norvegicus [18] = assay: Reduction in plasma LDL-cholesterol in cholesterol-fed Sprague-Dawley rat at 30 mg/kg/day, po qd for 1 week measured 3 to 6 hrs post last dose (reference value: 51 +/- 15 mg/dl); assay type: functional

## Cc1c(C(=O)NCC(=O)O)c2ccccc2n1Cc1ccc(O)c(C(C)C)c1
[1]
  IC50: 1100 nM
[2]
  IC50: > 10000 nM

## Cc1c(CCCCC(=O)O)c2ccccc2n1Cc1ccc(O)c(C(C)C)c1
CV-1
  Ratio EC50: 1.6
[1]
  IC50: 1400 nM
[2]
  IC50: > 10000 nM
[3]
  EC50: 62 nM
[4]
  EC50: 100 nM

## Cc1c(CCCC(=O)O)c2ccccc2n1Cc1ccc(O)c(C(C)C)c1
CV-1
  Ratio EC50: 4.8
[1]
  IC50: 290 nM
[2]
  IC50: 3400 nM
[3]
  EC50: 37 nM
[4]
  EC50: 180 nM

## Cc1cc2c(NC(=O)C(=O)O)cccc2n1Cc1ccc(O)c(C(C)C)c1
CV-1
  Ratio EC50: 2.2
HepG2
  Ratio EC50: 1.5
[5]
  EC50: 110 nM
[3]
  EC50: 590 nM

## CC(C)c1cc(Oc2c(Br)cc(NC(=O)CC(=O)O)cc2Br)ccc1O [EPROTIROME]
Homo sapiens
  Activity: 40%

## Cc1cc2c(NC(=O)CC(=O)O)cccc2n1Cc1ccc(O)c(C(C)C)c1
Rattus norvegicus [6]
  Activity: 1.7 µg/dL
CV-1
  Ratio EC50: 4.5
HepG2
  Ratio EC50: 16
Rattus norvegicus [7]
  Activity: 1.13 g
Rattus norvegicus [8]
  Activity: 415.8 bpm
Rattus norvegicus [9]
  Activity: 19 mg/dL
Rattus norvegicus [10]
  Activity: 44 mg/dL
[1]
  IC50: 230 nM
[2]
  IC50: 5200 nM
[5]
  EC50: 220 nM
[3]
  EC50: 1700 nM
Rattus norvegicus [11]
  Activity: 111 mg/dL
Rattus norvegicus [12]
  Activity: 403.2 bpm
Rattus norvegicus [13]
  Activity: 0.9 uIU/ml
Rattus norvegicus [14]
  Activity: 2.8 µg/dL
Rattus norvegicus [15]
  Activity: 3.1 uIU/ml
Rattus norvegicus [16]
  Activity: 1.24 g
Rattus norvegicus [17]
  Activity: 23 mg/dL
Rattus norvegicus [18]
  Activity: 25 mg/dL

## Cc1cc2cc(NC(=O)C(=O)O)ccc2n1Cc1ccc(O)c(C(C)C)c1
[1]
  IC50: 1500 nM
[2]
  IC50: 230 nM

## Cc1c(CCC(=O)O)c2ccccc2n1Cc1ccc(O)c(C(C)C)c1
CV-1
  Ratio EC50: 1
[1]
  IC50: 760 nM
[2]
  IC50: 1300 nM
[3]
  EC50: 37 nM
[4]
  EC50: 39 nM
